{"source": "ChEMBL document CHEMBL5653614", "about": "“Rescue of fragile X syndrome phenotypes in Fmr1 KO mice by the small-molecule PAK inhibitor FRAX486” (Proc Natl Acad Sci U S A, 2013)", "key": {"[1]": {"target": "Serine/threonine-protein kinase PAK 2 (Homo sapiens, UniProt Q13177)", "sequence (Q13177 whole entry, canonical isoform)": "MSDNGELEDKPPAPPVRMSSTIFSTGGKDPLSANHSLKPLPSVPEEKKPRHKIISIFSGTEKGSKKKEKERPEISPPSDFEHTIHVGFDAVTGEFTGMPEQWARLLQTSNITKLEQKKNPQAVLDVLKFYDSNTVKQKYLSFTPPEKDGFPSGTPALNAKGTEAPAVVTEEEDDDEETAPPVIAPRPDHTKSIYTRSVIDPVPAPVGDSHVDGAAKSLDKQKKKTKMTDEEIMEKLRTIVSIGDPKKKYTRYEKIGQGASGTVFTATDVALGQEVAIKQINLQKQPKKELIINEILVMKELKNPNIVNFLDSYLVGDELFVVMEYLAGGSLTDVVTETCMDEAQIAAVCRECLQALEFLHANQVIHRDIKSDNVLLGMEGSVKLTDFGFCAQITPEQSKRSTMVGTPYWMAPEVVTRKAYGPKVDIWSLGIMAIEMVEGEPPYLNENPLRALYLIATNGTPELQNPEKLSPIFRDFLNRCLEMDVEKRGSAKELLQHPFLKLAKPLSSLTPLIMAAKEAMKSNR", "test": "Inhibition of PAK2 (unknown origin) by Z'-LYTE functional assay", "summary_of_the_method": "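Full-length PAK isoforms phosphorylating an optimized peptide substrate in a Z-LYTE biochemical kinase assay, 10-point inhibitor titration. Duplicates (n = 2, mean ± SEM) plotted semilog; IC50 from a variable-slope sigmoidal dose–response fit.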"}, "[2]": {"test": "Drug uptake in FVB.129P2 mouse plasma at 20 mg/kg,sc for 5 days and measured after 24 hrs by LC-MS/MS analysis", "format": "ADME, organism-based", "settings": "in vivo, 120 h, time 5 day", "summary_of_the_method": "(§1)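 Mice dosed s.c. at 20 mg/kg once daily for up to 5 d; plasma and forebrain sampled 24 h after the last injection. Brain homogenized in 2 volumes of cold PBS; levels measured by LC-MS/MS. n = 3–4, mean ± SEM.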"}, "[3]": {"test": "Drug uptake in FVB.129P2 mouse brain at 20 mg/kg,sc for 5 days and measured after 24 hrs by LC-MS/MS analysis", "format": "ADME, organism-based", "settings": "in vivo, 120 h, time 5 day", "summary_of_the_method": "as §1"}, "Mus musculus [4]": {"tested_on": "Mus musculus", "test": "Protective activity in Fmr1 knockout FVB.129P2-Fmr1tm1Cgr/J mouse assessed as decrease in apical dendritic spine density in layer II/III pyramidal neurons segment 1 at 20 mg/kg, sc and measured after 8 hrs by Golgi-Cox technique analysis", "format": "functional, organism-based", "summary_of_the_method": "(§2)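 Adult male WT and Fmr1 KO FVB mice given 20 mg/kg s.c. or vehicle; brains collected 8 h later and Golgi stained. Apical dendrites of layer II/III pyramidal neurons in temporal cortex, originating 50–100 µm from the soma, were divided into ten 10-µm segments and spines counted. 40–60 neurons from 4–6 mice per group; one-way ANOVA.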"}, "Mus musculus [5]": {"tested_on": "Mus musculus", "test": "Protective activity in Fmr1 knockout FVB.129P2-Fmr1tm1Cgr/J mouse assessed as decrease in apical dendritic spine density in layer II/III pyramidal neurons segment 2 at 20 mg/kg, sc and measured after 8 hrs by Golgi-Cox technique analysis", "format": "functional, organism-based", "summary_of_the_method": "as §2"}, "Mus musculus [6]": {"tested_on": "Mus musculus", "test": "Anti-seizure activity against 124dB loud auditory stimulus induced Fmr1 knockout FVB.129P2-Fmr1tm1Cgr/J mouse model of audiogenic seizure assessed as decrease in sound-induced death due to respiratory arrest at 10 to 30 mg/kg,sc for 8 hrs followed by audiogenic seizure induction by audiogenic seizure assay", "format": "functional, organism-based", "settings": "dose 10-30 mg/kg", "summary_of_the_method": "(§3)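 Adult male mice (10–17 wk). Single s.c. dose (0, 10, 20 or 30 mg/kg) in 20% (wt/vol) hydroxypropyl-β-cyclodextrin vehicle; AGS induced 8 h later. Mouse acclimated 2 min in a clear acrylic two-chamber box, then exposed to a 124 dB sound. Scored as percentage of animals showing each sequential phase (wild running, seizure, death by respiratory arrest); χ2 test against vehicle.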"}, "Mus musculus [7]": {"tested_on": "Mus musculus", "test": "Protective activity in Fmr1 FVB.129P2-Pde6b+ Tyr c-ch/AntJ wild type mouse assessed as change in basal dendritic spine density in cortical neuron at 20 mg/kg, sc and measured after 8 hrs by Golgi-Cox technique analysis", "format": "functional, organism-based", "settings": "Cortical neurone"}, "Mus musculus [8]": {"tested_on": "Mus musculus", "test": "Anti-seizure activity against 124dB loud auditory stimulus induced Fmr1 knockout FVB.129P2-Fmr1tm1Cgr/J mouse model of audiogenic seizure assessed as decrease in sound-induced wild running at 10 mg/kg,sc for 8 hrs followed by audiogenic seizure induction by audiogenic seizure assay (Rvb=100%)", "format": "functional", "design": "scale not given: the % may be the effect or the level left", "summary_of_the_method": "as §3"}, "Mus musculus [9]": {"tested_on": "Mus musculus", "test": "Anti-seizure activity against 124dB loud auditory stimulus induced Fmr1 knockout FVB.129P2-Fmr1tm1Cgr/J mouse model of audiogenic seizure assessed as decrease in sound-induced wild running at 20 mg/kg,sc for 8 hrs followed by audiogenic seizure induction by audiogenic seizure assay (Rvb=100%)", "format": "functional", "design": "scale not given: the % may be the effect or the level left", "summary_of_the_method": "as §3"}, "Mus musculus [10]": {"tested_on": "Mus musculus", "test": "(§4) Anti-seizure activity against 124dB loud auditory stimulus induced Fmr1 knockout FVB.129P2-Fmr1tm1Cgr/J mouse model of audiogenic seizure assessed as decrease in sound-induced seizure at 10 mg/kg,sc for 8 hrs followed by audiogenic seizure induction by audiogenic seizure assay (Rvb=100%)", "format": "functional", "design": "scale not given: the % may be the effect or the level left", "summary_of_the_method": "as §3"}, "Mus musculus [11]": {"tested_on": "Mus musculus", "test": "as §4, with “5 days” for “8 hrs”, “induction after 8 hrs post-treatment” for “induction”, “(Rvb=96%)” for “(Rvb=100%)”", "format": "functional", "design": "scale not given: the % may be the effect or the level left", "settings": "time 5 day", "summary_of_the_method": "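Adult male Fmr1 KO mice given 10 or 20 mg/kg s.c. daily for 5 d in 20% hydroxypropyl-β-cyclodextrin vehicle. AGS assay run 8 h after the final injection: 2 min acclimation in an acrylic chamber, then a 124 dB auditory stimulus. Incidence of wild running and seizure recorded; χ2 comparison with vehicle.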"}, "Mus musculus [12]": {"tested_on": "Mus musculus", "test": "Protective activity in Fmr1 knockout FVB.129P2-Fmr1tm1Cgr/J mouse model of Fragile X syndrome assessed as decrease in distance travelled at 20 mg/kg, sc for 5 days and measured during 18 to 30 mins by open field assay", "format": "functional, organism-based", "settings": "time 5.0 day", "summary_of_the_method": "(§5)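 Adult male WT and Fmr1 KO mice dosed s.c. at 20 mg/kg or vehicle for 5 d; tested 4–5.5 h after dosing. Single mouse in a novel open field for 30 min, tracked by infrared sensors in 1-min bins; bar-graph values averaged over minutes 18–30. Mice beyond 2 SD in total distance, or immobile for 5 consecutive minutes, were excluded.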"}, "Mus musculus [13]": {"tested_on": "Mus musculus", "test": "Protective activity in Fmr1 knockout FVB.129P2-Fmr1tm1Cgr/J mouse model of Fragile X syndrome assessed as decrease in horizontal movements at 20 mg/kg, sc for 5 days and measured for 30 mins by open field assay", "format": "functional, organism-based", "settings": "time 5.0 day", "summary_of_the_method": "as §5"}, "Mus musculus [14]": {"tested_on": "Mus musculus", "test": "Protective activity in Fmr1 knockout FVB.129P2-Fmr1tm1Cgr/J mouse model of Fragile X syndrome assessed as decrease in counterclockwise revolutions at 20 mg/kg, sc for 5 days by open field assay", "format": "functional, organism-based", "settings": "time 5.0 day", "summary_of_the_method": "as §5"}, "Mus musculus [15]": {"tested_on": "Mus musculus", "test": "Protective activity in FVB.129P2-Pde6b+ Tyr c-ch/AntJ wild type mouse assessed as decrease in distance travelled at 20 mg/kg, sc for 5 days and measured during 18 to 30 mins by open field assay", "format": "functional, organism-based", "settings": "time 5.0 day", "summary_of_the_method": "as §5"}, "Mus musculus [16]": {"tested_on": "Mus musculus", "test": "Protective activity in FVB.129P2-Pde6b+ Tyr c-ch/AntJ wild type mouse assessed as decrease in time spent in moving at 20 mg/kg, sc for 5 days and measured for 30 mins by open field assay", "format": "functional, organism-based", "settings": "time 5.0 day", "summary_of_the_method": "as §5"}, "Mus musculus [17]": {"tested_on": "Mus musculus", "test": "Protective activity in FVB.129P2-Pde6b+ Tyr c-ch/AntJ wild type mouse assessed as decrease in stereotypy count at 20 mg/kg, sc for 5 days by open field assay", "format": "functional, organism-based", "settings": "time 5.0 day", "summary_of_the_method": "as §5"}, "Mus musculus [18]": {"tested_on": "Mus musculus", "test": "Protective activity in Fmr1 knockout FVB.129P2-Fmr1tm1Cgr/J mouse model of Fragile X syndrome assessed as motor coordination at 20 mg/kg, sc and measured for 4 to 5.25 hrs by rotarod test", "format": "functional, organism-based", "settings": "time 4-5.25 hrs", "summary_of_the_method": "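Adult male Fmr1 KO mice (FVB background, 10–17 wk old) got FRAX486 s.c. at 20 mg/kg as a 2 mg/mL solution in 20% (wt/vol) hydroxypropyl-β-cyclodextrin; vehicle-only controls. Rotarod was run 4–5.5 h after dosing. Latency to fall or jump off the rotating cylinder was recorded, with a maximum of 3 min. Three trials 30–40 min apart were averaged per mouse.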"}, "[19]": {"test": "Toxicity in Fmr1 knockout FVB.129P2-Fmr1tm1Cgr/J mouse assessed as body weight change at 20 mg/kg,sc for 21 days", "format": "organism-based", "settings": "in vivo, 504 h, time 21 day"}, "Mus musculus [20]": {"tested_on": "Mus musculus", "test": "Protective activity in FVB.129P2-Pde6b+ Tyr c-ch/AntJ wild type mouse assessed as increase in testicular weight at 20 mg/kg, sc for 21 days", "format": "functional, organism-based", "settings": "time 21.0 day"}}, "note": "pIC50: −log10 of the molar value. Activity calls are given as the source filed them. No cut-off for these calls is given here.", "data": [{"smiles": "CCn1c(=O)c(-c2ccc(Cl)cc2Cl)cc2cnc(Nc3ccc(N4CCNCC4)c(F)c3)nc21", "values": [{"measurement": "pIC50", "setting": "[1]", "value": 7.40}, {"measurement": "Drug uptake", "setting": "[2]", "value": "Active"}, {"measurement": "Drug uptake", "setting": "[3]", "value": "Active"}, {"measurement": "Activity", "setting": "Mus musculus [4]", "value": "inactive"}, {"measurement": "Activity", "setting": "Mus musculus [5]", "value": "inactive"}, {"measurement": "Activity", "setting": "Mus musculus [6]", "value": "Dose-Dependent Effect"}, {"measurement": "Activity", "setting": "Mus musculus [7]", "value": "inactive"}, {"measurement": "Activity", "setting": "Mus musculus [8]", "value": 80, "unit": "%"}, {"measurement": "Activity", "setting": "Mus musculus [9]", "value": 25, "unit": "%"}, {"measurement": "Activity", "setting": "Mus musculus [10]", "value": 80, "unit": "%"}, {"measurement": "Activity", "setting": "Mus musculus [11]", "value": 50, "unit": "%"}, {"measurement": "Activity", "setting": "Mus musculus [12]", "value": "Active"}, {"measurement": "Activity", "setting": "Mus musculus [13]", "value": "Active"}, {"measurement": "Activity", "setting": "Mus musculus [14]", "value": "Active"}, {"measurement": "Activity", "setting": "Mus musculus [15]", "value": "Active"}, {"measurement": "Activity", "setting": "Mus musculus [16]", "value": "Active"}, {"measurement": "Activity", "setting": "Mus musculus [17]", "value": "Active"}, {"measurement": "Activity", "setting": "Mus musculus [18]", "value": "inactive"}, {"measurement": "Activity", "setting": "[19]", "value": "Non-Toxic"}, {"measurement": "Activity", "setting": "Mus musculus [20]", "value": "inactive"}]}]}
